Measured values taken from ChEMBL document CHEMBL4261575, “Structure-guided approach identifies a novel class of HIV-1 ribonuclease H inhibitors: binding mode insights through magnesium complexation and site-directed mutagenesis studies” (Medchemcomm, 2018).
Activity calls are given as the source filed them. No cut-off for these calls is given here.

What was measured:
[1] = biological target: Human immunodeficiency virus type 1 reverse transcriptase (Human immunodeficiency virus 1, UniProt Q72547); assay: Inhibition of HIV1 reverse transcriptase RNase H activity using 18-nucleotide 3'-fluorescein-labeled RNA/5'-[…]-labeled DNA hybrid as substrate after 1 hr by fluorescence assay
Summary of the method: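 Polymerase-independent RNase H assay with 20 ng wild-type RT in 50 mM Tris-HCl pH 7.8, 6 mM MgCl2, 1 mM DTT and 80 mM KCl. Substrate was 0.25 μM RNA/DNA hybrid with a fluorescein-labelled RNA and a dabcyl-labelled DNA. Inhibitor was diluted in water over increasing concentrations. Incubation 1 h at 37 °C, stopped with EDTA, read at 490/528 nm. IC50 was averaged over three independent experiments.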

[2] = biological target: Human immunodeficiency virus type 1 reverse transcriptase (Human immunodeficiency virus 1) (UniProt Q72547); assay: Inhibition of HIV1 reverse transcriptase RNase H activity using 18-nucleotide 3'-fluorescein-labeled RNA/5'-[…]-labeled DNA hybrid as substrate assessed as remaining activity at 100 uM after 1 hr by fluorescence assay relative to control
Summary of the method: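 Wild-type RT (20 ng) RNase H reaction in Tris-HCl pH 7.8 buffer with 6 mM MgCl2, 1 mM DTT and 80 mM KCl. Substrate was 0.25 μM fluorescein/dabcyl RNA/DNA hybrid, with compound at 100 μM. Incubation 1 h at 37 °C, EDTA stop, fluorescence at 490/528 nm. Activity is given as percentage of control.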

[3] = Binding affinity to Mg2+ at 3 x 10^-5 M to 8 x 10^-5 M by UV-Vis spectrophotometric method
Summary of the method: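 UV-vis spectrophotometric titration of the compound in absolute ethanol with MgCl2, read in a quartz cuvette with a 1 cm path. MgCl2 was diluted in absolute ethanol to 13 stock solutions spanning 4 10–5 to 0.2 M (stock concentrations). Spectra were recorded across increasing Mg2+ levels, and isosbestic points were used to judge complexation equilibria. Each experiment was done in triplicate.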

[4] = biological target: Human immunodeficiency virus type 1 reverse transcriptase (Human immunodeficiency virus 1, UniProt Q72547, N474A); assay: Inhibition of HIV1 group M subtype B reverse transcriptase p66 N474A mutant RNase H activity using 18-nucleotide 3'-fluorescein-labeled RNA/5'-[…]-labeled DNA hybrid as substrate after 1 hr by fluorescence assay; set-up: species or system HIV-1 group M
Summary of the method: (§1)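 Mutations were introduced into the p66 subunit of subtype B RT. Enzyme amounts were set within the linear range: R448A 37.5 ng, N474A 62.5 ng, A502F 100 ng, R557A 75 ng. Buffer was 50 mM Tris-HCl pH 7.8, 6 mM MgCl2, 1 mM DTT, 80 mM KCl, with 0.25 μM fluorescein/dabcyl hybrid and water-diluted inhibitor. Incubation 1 h at 37 °C, EDTA stop, read at 490/528 nm.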

[5] = Selectivity ratio of IC50 for HIV1 group M subtype B reverse transcriptase p66 A502F mutant RNase H activity to IC50 for HIV1 reverse transcriptase RNase H activity
[6] = biological target: Human immunodeficiency virus type 1 reverse transcriptase (Human immunodeficiency virus 1, UniProt Q72547, A502F); assay: Inhibition of HIV1 group M subtype B reverse transcriptase p66 A502F mutant RNase H activity using 18-nucleotide 3'-fluorescein-labeled RNA/5'-[…]-labeled DNA hybrid as substrate after 1 hr by fluorescence assay; set-up: species or system HIV-1 group M; summary of the method: as §1
[7] = biological target: Human immunodeficiency virus type 1 reverse transcriptase (Human immunodeficiency virus 1, UniProt Q72547, R448A); assay: Inhibition of HIV1 group M subtype B reverse transcriptase p66 R448A mutant RNase H activity using 18-nucleotide 3'-fluorescein-labeled RNA/5'-[…]-labeled DNA hybrid as substrate after 1 hr by fluorescence assay; set-up: species or system HIV-1 group M; summary of the method: as §1
[8] = biological target: Human immunodeficiency virus type 1 reverse transcriptase (Human immunodeficiency virus 1, UniProt Q72547, R557A); assay: Inhibition of HIV1 group M subtype B reverse transcriptase p66 R557A mutant RNase H activity using 18-nucleotide 3'-fluorescein-labeled RNA/5'-[…]-labeled DNA hybrid as substrate after 1 hr by fluorescence assay; set-up: species or system HIV-1 group M; summary of the method: as §1
[9] = Selectivity ratio of IC50 for HIV1 group M subtype B reverse transcriptase p66 R448A mutant RNase H activity to IC50 for HIV1 reverse transcriptase RNase H activity
[10] = tested on: Human immunodeficiency virus 1; assay: Antiviral activity against HIV1 assessed as inhibition of viral replication at 40 uM by cell-based assay; format: functional, organism-based
[11] = Selectivity ratio of IC50 for HIV1 group M subtype B reverse transcriptase p66 R557A mutant RNase H activity to IC50 for HIV1 reverse transcriptase RNase H activity
[12] = Selectivity ratio of IC50 for HIV1 group M subtype B reverse transcriptase p66 N474A mutant RNase H activity to IC50 for HIV1 reverse transcriptase RNase H activity
[13] = (§2) Binding affinity to Mg2+ assessed as hyperchromic effect at 3 x 10^-5 M to 8 x 10^-5 M by UV-Vis spectrophotometric method
Summary of the method: (§3)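 UV-vis titration with MgCl2 in a 1 cm quartz cuvette. MgCl2 was diluted in absolute ethanol to 13 stock solutions spanning 4 10–5 to 0.2 M. Spectra were followed for absorbance changes and isosbestic points. Each experiment was done in triplicate.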

[14] = as §2; summary of the method: as §3; remark: listed apart in the source

## CCOc1cc(/C=C2\NC(=O)NC2=O)c(Cl)cc1OC
[1]
  IC50: > 100 µM
[2]
  Activity: 70%

## Cc1cc(/C=C2\SC(=N)NC2=O)c(C)n1-c1ccc(Cl)cc1
[1]
  IC50: 16.1 µM
[3]
  Activity: inactive

## NNC(=O)c1cccc(Cn2cc(Br)c([N+](=O)[O-])n2)c1
[1]
  IC50: > 100 µM
[2]
  Activity: 94.6%

## COc1cc(NC(=O)C2CC(=O)N=C(N)S2)cc(OC)c1 (configuration not stated)
[1]
  IC50: > 100 µM
[2]
  Activity: 74.5%

## CCc1nnc(NC(=O)C(=O)NCCOC(=O)c2ccccc2)s1
[1]
  IC50: > 100 µM
[2]
  Activity: 77.9%

## O=C1NC(=O)/C(=C/c2ccc(Cl)c(Cl)c2)S1
[1]
  IC50: > 100 µM
[2]
  Activity: 80.5%

## Cc1cccc(OCC(=O)NC(Cc2ccccc2)C(=O)O)c1 (configuration not stated)
[1]
  IC50: > 100 µM
[2]
  Activity: 87.2%

## O=C(O)COc1ccc(/C=C2\NC(=O)NC2=O)cc1I
[1]
  IC50: > 100 µM
[2]
  Activity: 67.5%

## CC1=C(C(=O)O)N2C(=O)C(NC(=O)c3ccn(C)n3)C2SC1 (configuration not stated)
[1]
  IC50: > 100 µM
[2]
  Activity: 80%

## Cc1cc(/C=C2\NC(=O)NC2=O)c(C)n1-c1ccc(OCc2ccc(Cl)cc2Cl)cc1
[1]
  IC50: 8.73 µM
[3]
  Activity: inactive

## NNC(=O)C12CC3CC(C1)CC(n1cnc(Cl)n1)(C3)C2
[1]
  IC50: > 100 µM
[2]
  Activity: 73.4%

## Cc1ccc(C2NC(=O)C(O)=C2C(=O)c2cccs2)cc1 (configuration not stated)
[1]
  IC50: > 100 µM
[2]
  Activity: 81.8%

## O=C1Nc2ccccc2/C1=N\NC(=O)c1ccc(O)cc1O
[1]
  IC50: 36.4 µM

## COc1cc(N2CCCC2)c(OC)cc1/C=C1/NC(=O)NC1=O
[4]
  IC50: > 300 µM
[1]
  IC50: 9.35 µM
[5]
  Ratio IC50: 3.5
[6]
  IC50: 32.5 µM
[7]
  IC50: 11 µM
[8]
  IC50: 20.5 µM
[9]
  Ratio IC50: 1.2
[10]
  inhibition: inactive
[11]
  Ratio IC50: 2.2
[3]
  Activity: Active
[12]
  Ratio IC50: > 32

## CCC(C)Oc1ccc(/C=C2\NC(=O)NC2=O)cc1 (configuration not stated)
[1]
  IC50: 52.8 µM

## CCCCC(CC)CN1C(=O)C(O)=C(C(C)=O)C1c1ccco1 (configuration not stated)
[1]
  IC50: > 100 µM
[2]
  Activity: 77.5%

## CSCCC(NS(=O)(=O)c1ccc2c(c1)NC(=O)C(C)O2)C(=O)O (configuration not stated)
[1]
  IC50: > 100 µM
[2]
  Activity: 80.2%

## Cc1ccc(C2CC2C(=O)NN)cc1 (configuration not stated)
[1]
  IC50: > 100 µM
[2]
  Activity: 83.5%

## C[S+]([O-])CCC(NS(=O)(=O)c1ccccc1)C(=O)O (configuration not stated)
[1]
  IC50: > 100 µM
[2]
  Activity: 86%

## COc1cccc(/C=C2\NC(=O)NC2=O)c1-c1ccc(OC(=O)Nc2ccccc2)cc1
[1]
  IC50: 28.1 µM

## COc1cc(/C=N/NC(=O)COc2cccc(C)c2)c(O)c([N+](=O)[O-])c1
[1]
  IC50: > 100 µM
[2]
  Activity: 59.4%

## O=C(O)CCCC(=O)NC1CCCCCCC1
[1]
  IC50: > 100 µM
[2]
  Activity: 76.3%

## O=C(CSc1nc2ccccc2o1)Nc1ncn[nH]1
[1]
  IC50: > 100 µM
[2]
  Activity: 82.7%

## CCOc1ccc(/C=C2\NC(=O)NC2=O)c(Cl)c1OC
[1]
  IC50: 84.2 µM

## O=C(OCCOCn1cc(Br)c(=O)[nH]c1=O)c1ccccc1
[1]
  IC50: > 100 µM
[2]
  Activity: 69.1%

## O=C(O)CC1CSc2ccccc2NC1=O (configuration not stated)
[1]
  IC50: > 100 µM
[2]
  Activity: 76.5%

## COc1ccccc1NC(=O)C1CCCCC1(C)C(=O)O (configuration not stated)
[1]
  IC50: 61.2 µM

## CCOc1cccc(/C=C2\SC(=O)NC2=O)c1O
[1]
  IC50: > 100 µM
[2]
  Activity: 60%

## CCCOC(=O)CNc1n[nH]c(=O)[nH]c1=O
[1]
  IC50: > 100 µM
[2]
  Activity: 89.1%

## CCOC(=O)C12CC(OC3CCCCC3)C1(c1ccccc1)NC(=O)C2=O (configuration not stated)
[1]
  IC50: > 100 µM
[2]
  Activity: 80.4%

## COc1ccccc1/C=C/CN1CCNC(=O)C1CC(=O)O (configuration not stated)
[1]
  IC50: > 100 µM
[2]
  Activity: 83.7%

## O=C(O)C1Sc2[nH]c(=O)sc2C2c3ccccc3OC(=O)C12 (configuration not stated)
[1]
  IC50: > 100 µM
[2]
  Activity: 80%

## O=C(N/N=C\c1cc([N+](=O)[O-])c(O)cc1O)c1ccccc1O
[1]
  IC50: 49.9 µM

## CCOc1cc(/C=C2\SC(=S)N(c3ccccc3)C2=O)cc([N+](=O)[O-])c1O
[4]
  IC50: 146 µM
[1]
  IC50: 12.8 µM
[5]
  Ratio IC50: 2.1
[6]
  IC50: 26.3 µM
[7]
  IC50: 11.3 µM
[8]
  IC50: 18.6 µM
[9]
  Ratio IC50: 0.9
[13]
  Activity: Active
[10]
  inhibition: inactive
[11]
  Ratio IC50: 1.5
[3]
  Activity: Active
[14]
  Activity: Active
[12]
  Ratio IC50: 11.4

## CCCc1cc2c(cc1/C=C1\NC(=O)NC1=O)OCO2
[1]
  IC50: 91.6 µM

## CCOc1ccc(/C=C2\SC(=O)NC2=O)cc1OCc1ccc(Cl)c(Cl)c1
[4]
  IC50: > 300 µM
[1]
  IC50: 5.17 µM
[5]
  Ratio IC50: 5.3
[6]
  IC50: 26.7 µM
[7]
  IC50: 7.01 µM
[8]
  IC50: 12.5 µM
[9]
  Ratio IC50: 1.4
[10]
  inhibition: inactive
[11]
  Ratio IC50: 2.5
[3]
  Activity: inactive
[12]
  Ratio IC50: > 59

## Cc1cc(/C=C2\SC(N)=NC2=O)c(C)n1-c1ccc(F)cc1
[1]
  IC50: 12.3 µM
[3]
  Activity: inactive

## CCN1C(=O)/C(=C/c2ccc(O)c([N+](=O)[O-])c2)SC1=S
[1]
  IC50: > 100 µM
[2]
  Activity: 65.5%

## CC(C)c1ccc(O)c(=O)c(O)c1 [BETA-THUJAPLICINOL]
[4]
  IC50: 0.1 µM
[5]
  Ratio IC50: 0.85
[6]
  IC50: 0.17 µM
[7]
  IC50: 0.14 µM
[8]
  IC50: 0.21 µM
[9]
  Ratio IC50: 0.7
[11]
  Ratio IC50: 1.05
[12]
  Ratio IC50: 0.5

## CC(Oc1ccc(C(C)(C)C)cc1)C(=O)NN (configuration not stated)
[1]
  IC50: > 100 µM
[2]
  Activity: 70.4%

## NC(=O)N(CCC(=O)O)c1ccc(Br)cc1
[1]
  IC50: > 100 µM
[2]
  Activity: 84.5%

## Cc1cc(/C=C2\NC(=O)NC2=O)cc(C)c1OCc1cccc([N+](=O)[O-])c1
[1]
  IC50: 17.8 µM

## COC(=O)c1c(-c2cccs2)csc1NC(=O)C1CC=CCC1C(=O)O (configuration not stated)
[1]
  IC50: > 100 µM
[2]
  Activity: 93%

## Cc1nc(N)sc1C(=O)N/N=C\c1ccc(O)c([N+](=O)[O-])c1
[1]
  IC50: > 100 µM
[2]
  Activity: 55%

## CC(=O)c1cc2c(cc1NC(=O)CCC(=O)O)OCO2
[1]
  IC50: > 100 µM
[2]
  Activity: 89.5%
